pIC50: −log10 of the molar value.
Columns and labels:
[1] = biological target: Dual specificity tyrosine-phosphorylation-regulated kinase 1A (Rattus norvegicus, UniProt Q63470); test: Inhibition of rat recombinant GST-fused DYRK1A expressed in Escherichia coli using KKISGRLSPIMTEQ as substrate by scintillation counting in presence of [gamma-33P]ATP
[2] = biological target: Dual specificity protein kinase CLK1 (Homo sapiens, UniProt P49759); test: Inhibition of human recombinant GST-fused CLK1 expressed in Escherichia coli using GRSRSRSRSRSR as substrate
In short: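 GST-tagged human CLK1 made in E. coli. Buffer A (MgCl2, EGTA, DTT, 25 mM Tris-HCl pH 7.5, heparin) with 0.15 mg BSA/mL, RS peptide substrate at 1 µg/assay, 15 µM final ATP. Run 30 min at 30 °C in triplicate. Activity is given as % of the no-inhibitor maximum after blank subtraction. Compounds screened at 10 µM; IC50 from dose-response curves (usually 0.01–10 µM).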

[3] = biological target: Glycogen synthase kinase-3 (Sus scrofa, UniProt B2LUN4+I6LNT8); test: Inhibition of GSK3 alpha/beta in pig brain using YRRAAVPPSPSLSRHSSPHQpSEDEEE as substrate by scintillation counting in presence of [gamma-33P]ATP
In short: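 Native GSK-3α/β from porcine brain, run in triplicate in buffer A (10 mM MgCl2, 1 mM EGTA, 1 mM DTT, 25 mM Tris–HCl pH 7.5, 50 µg heparin/mL) with GS-1 peptide substrate and 15 µM [γ-33P]ATP final, 30 min at 30 °C; spotted on P81 phosphocellulose, acid-washed, counted. Single 10 µM screen, then dose–response (usually 0.01–10 µM) for IC50; blank-subtracted, % of uninhibited activity.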

[4] = biological target: Cyclin-dependent kinase 5/CDK5 activator 1 (Homo sapiens, UniProt Q00535); test: inhibition of human recombinant CDK5/p25 using histone H1 as substrate by scintillation counting in presence of [gamma-33P]ATP; assay type: protein-complex assay
In short: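 Human recombinant CDK5/p25 in buffer A (Tris-HCl pH 7.5, MgCl2, EGTA, DTT, heparin) with 1 mg/mL histone H1 and 15 µM [γ-33P]ATP. Run 30 min at 30 °C in triplicate. P81 filter binding, phosphoric acid washes, scintillation counting. Activity is % of maximal after blank subtraction. Compounds screened at 10 µM; IC50 from dose-response curves.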

[5] = Inhibition of CK1 delta/epsilon in pig brain using RRKHAAIGpSAYSITA as substrate by scintillation counting in presence of [gamma-33P]ATP; parameters: species or system Sus scrofa

Sequence of Dual specificity protein kinase CLK1 (P49759 whole entry, the tested form may be a part): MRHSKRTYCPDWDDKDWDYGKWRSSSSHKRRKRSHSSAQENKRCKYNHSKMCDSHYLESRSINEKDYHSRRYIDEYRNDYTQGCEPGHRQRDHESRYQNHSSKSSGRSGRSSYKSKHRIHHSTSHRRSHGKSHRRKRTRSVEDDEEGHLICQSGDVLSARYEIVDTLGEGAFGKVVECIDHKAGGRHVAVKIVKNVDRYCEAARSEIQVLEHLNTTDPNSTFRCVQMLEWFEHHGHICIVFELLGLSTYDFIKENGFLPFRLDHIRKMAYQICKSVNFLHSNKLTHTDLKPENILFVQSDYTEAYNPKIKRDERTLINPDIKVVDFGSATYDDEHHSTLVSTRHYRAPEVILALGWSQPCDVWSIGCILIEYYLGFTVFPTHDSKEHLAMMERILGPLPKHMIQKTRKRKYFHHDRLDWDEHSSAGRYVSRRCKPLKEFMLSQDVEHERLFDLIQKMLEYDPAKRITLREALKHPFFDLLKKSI
Sequence of Cyclin-dependent kinase 5/CDK5 activator 1 (Q00535 whole entry): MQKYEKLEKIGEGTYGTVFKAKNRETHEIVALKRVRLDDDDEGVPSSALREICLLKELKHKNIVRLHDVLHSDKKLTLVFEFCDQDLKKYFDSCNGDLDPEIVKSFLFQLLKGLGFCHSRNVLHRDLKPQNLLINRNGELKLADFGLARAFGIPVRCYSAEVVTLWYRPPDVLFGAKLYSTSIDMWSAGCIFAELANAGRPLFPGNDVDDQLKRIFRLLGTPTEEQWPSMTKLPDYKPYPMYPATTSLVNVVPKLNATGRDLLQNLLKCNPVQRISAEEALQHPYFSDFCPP
Sequence of Cyclin-dependent kinase 5/CDK5 activator 1 (Q15078 whole entry, further chain): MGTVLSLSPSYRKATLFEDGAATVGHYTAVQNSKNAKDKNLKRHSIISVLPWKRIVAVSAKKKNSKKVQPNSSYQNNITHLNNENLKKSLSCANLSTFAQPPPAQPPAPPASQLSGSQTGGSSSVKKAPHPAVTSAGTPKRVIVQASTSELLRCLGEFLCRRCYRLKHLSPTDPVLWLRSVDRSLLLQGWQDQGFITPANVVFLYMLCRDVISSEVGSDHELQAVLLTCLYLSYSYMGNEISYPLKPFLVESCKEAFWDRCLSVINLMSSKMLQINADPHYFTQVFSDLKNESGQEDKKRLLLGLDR

Structure (SMILES) | pIC50 [1] | pIC50 [2] | IC50 [3] [µM] | pIC50 [4] | pIC50 [5]
COc1cc2ncnc(Nc3ccccc3)c2cc1OC | < 5.00 | ≤ 5.00 | > 10 | < 5.00 | < 5.00
O=C1Nc2cc(Br)ccc2/C1=C1/Nc2ccccc2/C1=N\O [6BIO] | – | 5.68 | – | – | –
COc1cc2ncnc(Nc3ccc(C(C)=O)cc3)c2cc1OC | < 5.00 | ≤ 5.00 | > 10 | < 5.00 | < 5.00
COc1cc2ncnc(Nc3ccc(F)c(Cl)c3)c2cc1OC | < 5.00 | 5.12 | > 10 | < 5.00 | < 5.00
COc1ccc(Nc2ncnc3cc(OC)c(OC)cc23)cc1 | < 5.00 | < 5.00 | > 10 | < 5.00 | < 5.00
COc1cc2ncnc(Nc3ccc(C)c(C)c3)c2cc1OC | < 5.00 | < 5.00 | > 10 | < 5.00 | < 5.00
COc1cc2ncnc(Nc3ccc(OC(F)(F)F)cc3)c2cc1OC | < 5.00 | < 5.00 | > 10 | < 5.00 | < 5.00
COc1ccc(Nc2ncnc3cc(OC)c(OC)cc23)cc1OC | ≤ 5.00 | 5.82 | 3 | < 5.00 | < 5.00
COc1cc2ncnc(Nc3ccc(C(F)(F)F)cc3)c2cc1OC | < 5.00 | < 5.00 | > 10 | < 5.00 | < 5.00
COc1cc2ncnc(Nc3cccc(C(F)(F)F)c3)c2cc1OC | < 5.00 | < 5.00 | > 10 | < 5.00 | < 5.00
COc1cc2ncnc(Nc3ccc(NC(C)=O)cc3)c2cc1OC | < 5.00 | < 5.00 | > 10 | < 5.00 | < 5.00

From ChEMBL document CHEMBL3124767, “Synthesis, biological evaluation and molecular modelling studies of 4-anilinoquinazoline derivatives as protein kinase inhibitors” (Bioorg Med Chem, 2014)
